Results from ChEMBL document CHEMBL4229392, “An Efficient Buchwald-Hartwig/Reductive Cyclization for the Scaffold Diversification of Halogenated Phenazines: Potent Antibacterial Targeting, Biofilm Eradication, and Prodrug Exploration” (J Med Chem, 2018).
≈ marks a conversion by molar mass, not a printed value. Calls of active or inactive are those of the source. The calls are words filed in the database; no cut-off is given here.

Experiments:
[1] = test system: Enterococcus faecium; assay: Antibacterial activity against vancomycin-resistant Enterococcus faecium ATCC 700221 after 16 to 18 hrs by broth microdilution method; type: functional
In short: (§1)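 CLSI broth microdilution in Lysogeny Broth, eleven two-fold dilutions spanning 0.10–100 µM; ~10^5 cells per well from log-phase culture; DMSO vehicle (top 1% v/v). MIC = lowest concentration preventing growth after 16–18 h at 37 °C, supported by OD600; three independent experiments.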

[2] = test system: Staphylococcus aureus; assay: Bactericidal activity against methicillin-resistant Staphylococcus aureus 2 planktonic cells after 24 hrs by calgary biofilm device method; type: organism-based
In short: (§2)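 Biofilms grown 24 h at 37 °C on Calgary device pegs from mid-log culture diluted 1,000-fold in TSB + 0.5% glucose; washed pegs challenged 24 h at 37 °C with 2-fold serial dilutions. Challenge medium subcultured into fresh TSBG overnight; MBC = concentration without visible turbidity; at least three independent experiments.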

[3] = test system: Staphylococcus epidermidis; assay: Antibacterial activity against methicillin-resistant Staphylococcus epidermidis ATCC 35984 after 16 to 18 hrs by broth microdilution method; type: functional
[4] = test system: Staphylococcus aureus; assay: Induction of biofilm eradication of methicillin-resistant Staphylococcus aureus 2 after 24 hrs by calgary biofilm device method; type: functional
In short: (§3)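 Calgary device: biofilms established 24 h at 37 °C from mid-log culture diluted 1,000-fold in TSBG (0.5% glucose), washed, exposed 24 h to 2-fold serial dilutions, then peg lid moved to fresh TSBG for 24 h recovery. MBEC = lowest concentration giving no turbidity; at least three independent experiments.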

[5] = test system: Staphylococcus epidermidis; assay: Induction of biofilm eradication of methicillin-resistant Staphylococcus epidermidis ATCC 35984 after 24 hrs by calgary biofilm device method; type: functional; in short: as §3
[6] = test system: Staphylococcus aureus; assay: Antibacterial activity against methicillin-resistant Staphylococcus aureus 2 after 16 to 18 hrs by broth microdilution method; type: functional; in short: as §1
[7] = test system: Staphylococcus epidermidis; assay: Bactericidal activity against methicillin-resistant Staphylococcus epidermidis ATCC 35984 planktonic cells after 24 hrs by calgary biofilm device method; type: organism-based; in short: as §2
[8] = test system: Enterococcus faecium; assay: Bactericidal activity against vancomycin-resistant Enterococcus faecium ATCC 700221 planktonic cells after 24 hrs by calgary biofilm device method; type: organism-based; in short: as §2
[9] = test system: HeLa; assay: Cytotoxicity against human HeLa cells after 24 hrs by LDH release assy; type: cell-based
In short: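 HeLa cells in DMEM with 10% FBS at 37 °C, 5% CO2, dosed at 70-80% confluence with compound diluted in medium at 25, 50 and 100 µM for 24 h. Supernatant mixed with LDH reaction mixture, 30 min at room temperature, stopped, A490 read. Triton X-100 (2% v/v) as maximal-release control, medium only as no-death control, DMSO as vehicle. Three independent experiments.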

[10] = Hemolytic activity in human RBC at 200 uM after 1 hr relative to control; type: ADME, cell-based, Erythrocyte; conditions: red blood cells (erythrocytes), read-out: Activity
In short: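 Human RBCs drawn fresh into EDTA were washed three times in Tris-buffered saline (0.01 M Tris, 0.155 M NaCl, pH 7.2). 2% hRBC suspension was added to compound from DMSO stock, final 200 µM, for 1 h at 37 °C, then centrifuged and supernatant OD405 read. Scaled between DMSO (0%) and Triton X (100%). Three independent experiments.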

[11] = test system: Staphylococcus aureus; assay: Antibacterial activity against methicillin-resistant Staphylococcus aureus BAA-1707 after 16 to 18 hrs by broth microdilution method; type: functional; in short: as §1
[12] = test system: Staphylococcus aureus; assay: Antibacterial activity against methicillin-resistant Staphylococcus aureus BAA-1707 after 16 hrs by agar diffusion method; type: functional
[13] = Metal chelating activity assessed as compound-copper complex formation by UV-vis spectrometry
[14] = test system: Staphylococcus aureus; assay: Induction of biofilm eradication of methicillin-resistant Staphylococcus aureus BAA-1707 after 24 hrs by calgary biofilm device method; type: functional; in short: as §3
[15] = test system: Staphylococcus aureus; assay: Bactericidal activity against methicillin-resistant Staphylococcus aureus BAA-44 planktonic cells after 24 hrs by calgary biofilm device method; type: organism-based; in short: as §2
[16] = test system: Staphylococcus epidermidis; assay: Induction of biofilm eradication of methicillin-resistant Staphylococcus epidermidis ATCC 35984 at 1 to 10 uM after 24 hrs by live/dead staining-based fluorescence microscopic method; type: functional, organism-based
In short: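 MRSE 35984 mid-log culture diluted 1:1,000, biofilms grown 24 h at 37 °C in compartment dishes, saline-washed, then treated at 1, 5 and 10 µM in fresh medium for 24 h at 37 °C; DMSO negative control. After saline wash, live/dead stained biofilms imaged by fluorescence microscopy; three independent experiments.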

[17] = test system: Mycobacterium tuberculosis; assay: Antibacterial activity against Mycobacterium tuberculosis H37Ra ATCC 25177 after 7 days; type: functional; conditions: H37Ra ATCC 25177, 168 h
In short: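 M. tuberculosis H37Ra grown two weeks in Middlebrook 7H9, diluted to OD600 0.01; two-fold serial dilutions 0.024–50 µM (streptomycin positive control, 0.16–340 µM); final DMSO 0.5%. Incubated 7 days at 37 °C; MIC = lowest concentration with no growth, OD600 recorded; three independent experiments.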

[18] = Metal chelating activity assessed as compound-Fe2+ complex formation at 5 mM by UV-vis spectrometry
In short: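 HP solutions given ammonium iron(II) sulfate hexahydrate; UV-vis scans 300–700 nm in 2 nm steps, λmax 374 nm. Loss of absorbance at 374 nm taken as loss of free hydroxyphenazine and formation of phenazine–iron(II) complex.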

[19] = test system: Enterococcus faecium; assay: Induction of biofilm eradication of vancomycin-resistant Enterococcus faecium ATCC 700221 after 24 hrs by calgary biofilm device method; type: functional; in short: as §3
[20] = Half life in human serum by LC-MS analysis; type: ADME, cell-free
In short: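 Human serum pre-warmed to 37 °C, spiked with prodrug from 10 mM DMSO stock plus internal standard, vortexed, then held 1 to 60 min. At each time point, acetonitrile with 0.5% formic acid was added to precipitate proteins. Released active HP was quantified as its ratio to internal standard against standard curves.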

[21] = test system: Staphylococcus aureus; assay: Bactericidal activity against methicillin-resistant Staphylococcus aureus BAA-1707 planktonic cells after 24 hrs by calgary biofilm device method; type: organism-based; in short: as §2
[22] = Selectivity index, ratio of IC50 for human HeLa cells to MIC for methicillin-resistant Staphylococcus aureus BAA-1707; type: toxicity; conditions: read-out: Selectivity Index
In short: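 HeLa cells in DMEM + 10% FBS, 37 °C, 5% CO2, at 70–80% confluence exposed 24 h to 25, 50 and 100 µM; LDH release read at 490 nm (Triton X-100 2% maximum, medium-only minimum); three independent experiments. Index = HeLa IC50 divided by MRSA BAA-1707 MIC.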

[23] = Stability in lysogeny broth at 37 degC up to 16 hrs by UV-vis spectrophotometric method; type: physicochemical
In short: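 Compound from 10 mM DMSO stock was added to LB pre-warmed to 37 °C and incubated at 37 °C. At each time point it was extracted with an equal volume of ethyl acetate, and UV-vis spectra were scanned from 200 to 700 nm in 2 nm steps.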

[24] = test system: Staphylococcus aureus; assay: Induction of biofilm eradication of methicillin-resistant Staphylococcus aureus BAA-44 after 24 hrs by calgary biofilm device method; type: functional; in short: as §3

Structure (SMILES) | MIC [1] [µM] | MBC [2] [µM] | MIC [3] [µM] | MBEC [4] [µM] | MBEC [5] [µM] | MIC [6] [µM] | MBC [7] [µM] | MBC [8] [µM] | IC50 [9] [µM] | hemolysis at 1 h, 200 µM [10] [%] | MIC [11] [µM] | MBEC [14] [µM] | MBC [15] [µM] | MIC [17] [µM] | MBEC [19] [µM] | MBC [21] [µM] | further results
CC(C)(C)c1ccc2nc3c(O)c(Br)cc(Br)c3nc2c1 | 0.1 (≈ 0.041 µg/mL) | 3.13 (≈ 1.28 µg/mL) | 0.1 (≈ 0.041 µg/mL) | 3.13 | 3.13 | 0.1 (≈ 0.041 µg/mL) | 6.25 (≈ 2.56 µg/mL) | 1.56 (≈ 0.64 µg/mL) | > 100 | ≤ 1 | 0.1 (≈ 0.041 µg/mL) | – | – | – | – | – | –
Oc1c(Br)cc(Br)c2nc3cc(Cl)ccc3nc12 | – | 6.25 (≈ 2.43 µg/mL) | 0.1 (≈ 0.0388 µg/mL) | 25 | 37.5 | 0.1 (≈ 0.0388 µg/mL) | 6.25 (≈ 2.43 µg/mL) | – | > 100 | ≤ 1 | 0.038 (≈ 0.0148 µg/mL) | 4.69 | 6.25 (≈ 2.43 µg/mL) | 3.13 (≈ 1.22 µg/mL) | – | – | inhibition zone (IZ) [12]: 4.25 cm2; Activity [13]: Active; Activity [16]: Active; Activity [18]: Active
CC1=C(C)C(=O)C(COC(=O)OCOc2c(Br)cc(Br)c3nc4cc(Cl)ccc4nc23)=C(C)C1=O | 1.56 (≈ 0.974 µg/mL) | – | – | – | 25 | – | 12.5 (≈ 7.81 µg/mL) | 3.13 (≈ 1.96 µg/mL) | > 100 | 2.7 | 0.15 (≈ 0.0937 µg/mL) | 12.5 | – | – | 3.13 | 6.25 (≈ 3.9 µg/mL) | inhibition zone (IZ) [12]: 2.86 cm2; half-life [20]: 11.4 min
Cc1ccc2nc3c(O)ccc(Br)c3nc2c1 | 25 (≈ 7.23 µg/mL) | – | 12.5 (≈ 3.61 µg/mL) | – | – | – | – | – | > 100 | – | 12.5 (≈ 3.61 µg/mL) | – | – | 25 (≈ 7.23 µg/mL) | – | – | selectivity ratio [22]: > 8
CC1=C(C)C(=O)C(COC(=O)OCOc2c(Br)cc(Br)c3nc4ccccc4nc23)=C(C)C1=O | 9.38 (≈ 5.54 µg/mL) | – | 2.35 (≈ 1.39 µg/mL) | – | 150 | – | 37.5 (≈ 22.1 µg/mL) | 12.5 (≈ 7.38 µg/mL) | – | ≤ 1 | 2.35 (≈ 1.39 µg/mL) | 75 | – | – | 9.38 | 25 (≈ 14.8 µg/mL) | half-life [20]: 6.3 min; Stability [23]: Stable
Cc1ccc2nc3c(Br)cc(Br)c(O)c3nc2c1C | > 100 | – | > 100 | – | – | – | – | – | – | – | > 100 | – | – | – | – | – | Activity [18]: inactive
CCc1cccc2nc3c(Br)cc(Br)c(O)c3nc12 | > 100 | – | > 100 | – | – | – | – | – | – | – | > 100 | – | – | – | – | – | Activity [13]: inactive; Activity [18]: inactive
CN[C@H](CC(C)C)C(=O)N[C@H]1C(=O)N[C@@H](CC(N)=O)C(=O)N[C@H]2C(=O)N[C@H]3C(=O)N[C@H](C(=O)N[C@H](C(=O)O)c4cc(O)cc(O)c4-c4cc3ccc4O)[C@H](O)c3ccc(c(Cl)c3)Oc3cc2cc(c3O[C@@H]2O[C@H](CO)[C@@H](O)[C@H](O)[C@H]2O[C@H]2C[C@](C)(N)[C@H](O)[C@H](C)O2)Oc2ccc(cc2Cl)[C@H]1O [VANCOMYCIN] | > 100 | 3 (≈ 4.35 µg/mL) | – | >2000 | >2000 | – | 3 (≈ 4.35 µg/mL) | > 200 | – | ≤ 1 | – | >2000 | – | – | 150 | 3.9 (≈ 5.65 µg/mL) | MBEC [24]: >2000 µM
Oc1c(Br)cc(Br)c2nc3ccccc3nc12 | 6.25 (≈ 2.21 µg/mL) | 50 (≈ 17.7 µg/mL) | – | 100 | 100 | – | 50 (≈ 17.7 µg/mL) | 23.5 (≈ 8.32 µg/mL) | > 100 | ≤ 1 | – | 150 | 37.5 (≈ 13.3 µg/mL) | 25 (≈ 8.85 µg/mL) | 9.38 | 18.8 to 37.5 (≈ 6.66 to 13.3 µg/mL) | MBEC [24]: 150 µM
CCc1ccc2nc3c(O)c(Br)cc(Br)c3nc2c1 | 2.35 (≈ 0.898 µg/mL) | 75 (≈ 28.7 µg/mL) | 0.1 (≈ 0.0382 µg/mL) | 150 | 75 | 0.59 (≈ 0.225 µg/mL) | 50 (≈ 19.1 µg/mL) | 50 (≈ 19.1 µg/mL) | > 50 | 3 | 0.1 (≈ 0.0382 µg/mL) | 150 | 75 (≈ 28.7 µg/mL) | 6.25 (≈ 2.39 µg/mL) | – | 75 (≈ 28.7 µg/mL) | MBEC [24]: 75 µM
Cc1cc(C)c2nc3c(Br)cc(Br)c(O)c3nc2c1 | 0.2 (≈ 0.0764 µg/mL) | – | 0.1 (≈ 0.0382 µg/mL) | – | – | 0.3 (≈ 0.115 µg/mL) | – | – | > 100 | 2.2 | 0.075 to 0.08 (≈ 0.0287 to 0.0306 µg/mL) | – | – | 50 (≈ 19.1 µg/mL) | – | – | –
Oc1c(Br)cc(Br)c2nc3cc(Oc4ccccc4)ccc3nc12 | 0.2 (≈ 0.0892 µg/mL) | – | 0.1 (≈ 0.0446 µg/mL) | – | – | 0.39 (≈ 0.174 µg/mL) | – | – | > 100 | ≤ 1 | 0.075 (≈ 0.0335 µg/mL) | – | 25 (≈ 11.2 µg/mL) | 6.25 (≈ 2.79 µg/mL) | – | – | –
